This is an account of results in ChEMBL document CHEMBL2407036, “Flow Synthesis and Biological Studies of an Analgesic Adamantane Derivative That Inhibits P2X7-Evoked Glutamate Release” (ACS Med Chem Lett, 2013).

Activity calls are given as the source filed them.

In assay [1] the test system is Rattus norvegicus. Put plainly: Antinociceptive activity against carrageenan-induced hyperalgesia in rat assessed as paw pressure at 10 mg/kg, po measured after 15 mins (reference value: 32.8 +/- 2.9 g). Type of assay: functional. In outline:
(§1)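 Rats received intraplantar carrageenan before oral dosing. Paw-pressure withdrawal threshold (g) was measured before treatment and at 15, 30, 60 and 90 min after it. Carrageenan-injected rats given vehicle served as reference, with saline-injected rats as a further control.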

Assay [2] has as its system Rattus norvegicus. Description: Antinociceptive activity against carrageenan-induced paw edema in rat assessed as paw edema volume at 10 mg/kg, po measured after 30 mins (reference value: 2.71+/- 0.08 ml). Type of assay: functional. On the technique in general: The carrageenan paw model is a standard test of acute inflammation.
Assay [3] concerns Rattus norvegicus. Description: Antinociceptive activity against carrageenan-induced hyperalgesia in rat assessed as paw pressure at 60 mg/kg, po measured after 60 mins (reference value: 31.8 +/- 2.2 g). Type of assay: functional. In outline:
as §1

For assay [4], the system named is Rattus norvegicus. Description: Antinociceptive activity against carrageenan-induced hyperalgesia in rat assessed as paw pressure at 10 mg/kg, po measured after 90 mins (reference value: 34.8 +/- 3.1 g). Type of assay: functional. The method in brief:
as §1

The subject of assay [5] is Rattus norvegicus. Description: Antinociceptive activity against carrageenan-induced hyperalgesia in rat assessed as paw pressure at 60 mg/kg, po measured after 15 mins (reference value: 32.8 +/- 2.9 g). Type of assay: functional. The method in brief:
as §1

Assay [6] concerns Rattus norvegicus. Put plainly: Antinociceptive activity against carrageenan-induced hyperalgesia in rat assessed as paw pressure at 40 mg/kg, po measured after 60 mins (reference value: 31.8 +/- 2.2 g). The class given is functional. In outline:
as §1

Assay [7] relates to Rattus norvegicus. Description: Antinociceptive activity against carrageenan-induced hyperalgesia in rat assessed as paw pressure at 40 mg/kg, po measured after 90 mins (reference value: 34.8 +/- 3.1 g). The class given is functional. The method in brief:
as §1

Assay [8] concerns Rattus norvegicus. Put plainly: Antinociceptive activity against carrageenan-induced hyperalgesia in rat assessed as paw pressure at 40 mg/kg, po measured after 15 mins (reference value: 32.8 +/- 2.9 g). Type of assay: functional. The method in brief:
as §1

Assay [9] deals with Mus musculus. Put plainly: Analgesic activity in Swiss albino mouse assessed as inhibition of acetic acid-induced abdominal contraction at 10 to 60 mg/kg, po measured after 30 mins. The class given is functional, organism-based. The note with it: Abdominal cavity.
Assay [10] has as its system Rattus norvegicus. Description: Antinociceptive activity against carrageenan-induced hyperalgesia in rat assessed as paw pressure at 60 mg/kg, po measured after 90 mins (reference value: 34.8 +/- 3.1 g). The class given is functional. In outline:
as §1

For assay [11], the system named is Rattus norvegicus. Description: Antinociceptive activity against carrageenan-induced paw edema in rat assessed as paw edema volume at 60 mg/kg, po measured after 30 mins (reference value: 2.71+/- 0.08 ml). The class given is functional.
Assay [12] deals with Rattus norvegicus. Description: Antinociceptive activity against carrageenan-induced hyperalgesia in rat assessed as paw pressure at 10 mg/kg, po measured after 30 mins (reference value: 30.6 +/- 3.2 g). Type of assay: functional. In outline:
as §1

In assay [13] the target is T1, P2X purinoceptor 7 (Rattus norvegicus) (UniProt Q64663).
T1 sequence (whole entry): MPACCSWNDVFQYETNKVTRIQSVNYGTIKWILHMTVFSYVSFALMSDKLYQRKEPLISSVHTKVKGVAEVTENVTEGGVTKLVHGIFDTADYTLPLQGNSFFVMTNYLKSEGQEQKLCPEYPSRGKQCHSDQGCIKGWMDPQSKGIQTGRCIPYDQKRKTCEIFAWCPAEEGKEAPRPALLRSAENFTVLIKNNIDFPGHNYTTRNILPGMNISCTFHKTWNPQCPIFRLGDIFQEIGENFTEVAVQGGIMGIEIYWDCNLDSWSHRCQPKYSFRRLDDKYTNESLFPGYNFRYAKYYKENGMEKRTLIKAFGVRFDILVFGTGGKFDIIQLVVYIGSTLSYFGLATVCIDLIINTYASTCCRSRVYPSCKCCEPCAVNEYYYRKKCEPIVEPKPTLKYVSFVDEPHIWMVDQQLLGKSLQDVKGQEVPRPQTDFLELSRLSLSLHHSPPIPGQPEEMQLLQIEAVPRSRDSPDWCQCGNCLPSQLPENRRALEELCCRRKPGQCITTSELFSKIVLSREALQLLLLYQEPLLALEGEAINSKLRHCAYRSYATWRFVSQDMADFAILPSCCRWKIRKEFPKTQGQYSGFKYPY
Description: Antagonist activity at P2X7 in Sprague-Dawley rat synaptosome assessed as inhibition of BzATP-induced [3H]D-aspartate efflux preincubated at 0.1 uM for 8 mins by liquid scintillation counting. Particulars: Brain. In outline: (§2)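 Purified rat cerebrocortical synaptosomes loaded with [3H]D-aspartate and superfused. 100 μM BzATP added for 120 s. Compound added 8 min before BzATP. Ca2+-free conditions used medium with 0.5 mM EGTA, added 18 min before BzATP. Log concentration–response for inhibition of evoked efflux. Mean ± SEM of 3−12 independent experiments in triplicate.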

For assay [14], the system named is Rattus norvegicus. Description: Antinociceptive activity against carrageenan-induced hyperalgesia in rat assessed as paw pressure at 40 mg/kg, po measured after 30 mins (reference value: 30.6 +/- 3.2 g). Type of assay: functional. The method in brief: as §1
For assay [15], the species on record is Rattus norvegicus. Put plainly: Inhibition of K+ depolarization-induced [3H]D-aspartate efflux in Sprague-Dawley rat synaptosome preincubated at 0.1 uM for 8 mins by liquid scintillation counting. The class given is functional, tissue-based. Particulars: Brain. In outline:
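Purified rat cerebrocortical synaptosomes loaded with [3H]D-aspartate and superfused. Depolarization with KCl added for 120 s. Compound added 8 min before K+ depolarization. Evoked efflux measured as mean ± SEM of 3−12 independent experiments in triplicate.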

Assay [16] deals with Rattus norvegicus. Put plainly: Antinociceptive activity against carrageenan-induced paw edema in rat assessed as paw edema volume at 40 mg/kg, po measured after 30 mins (reference value: 2.71+/- 0.08 ml). Type of assay: functional.
The test system of assay [17] is Rattus norvegicus. Put plainly: Antinociceptive activity against carrageenan-induced hyperalgesia in rat assessed as paw pressure at 10 mg/kg, po measured after 60 mins (reference value: 31.8 +/- 2.2 g). Type of assay: functional. The method in brief:
as §1

The target of assay [18] is T1, P2X purinoceptor 7 (Rattus norvegicus). Description: Antagonist activity at P2X7 in Sprague-Dawley rat synaptosome assessed as inhibition of BzATP-induced [3H]D-aspartate efflux preincubated at 0.1 uM for 8 mins by liquid scintillation counting in absence of extracellular Ca2+. The note with it: Brain. The method in brief:
as §2

Assay [19] has as its system Rattus norvegicus. Put plainly: Antinociceptive activity against carrageenan-induced hyperalgesia in rat assessed as paw pressure at 60 mg/kg, po measured after 30 mins (reference value: 30.6 +/- 3.2 g). The class given is functional. In outline:
as §1

The test system of assay [20] is Mus musculus. Put plainly: Analgesic activity in Swiss albino mouse assessed as inhibition of acetic acid-induced abdominal contraction at 20 to 60 mg/kg, po measured after 30 mins. The class given is functional, organism-based. Particulars: Abdominal cavity.
Assay [21] deals with T1, P2X purinoceptor 7 (Rattus norvegicus). Put plainly: Agonist activity at P2X7 in Sprague-Dawley rat synaptosome assessed as [3H]D-aspartate efflux at 100 uM for 120 secs by liquid scintillation counting. The note with it: Brain.
Assay [22] shares this target. Description: Antagonist activity at P2X7 in Sprague-Dawley rat synaptosome assessed as inhibition of BzATP-induced [3H]D-aspartate efflux preincubated at 10 uM for 8 mins by liquid scintillation counting. Particulars: Brain. The method in brief: as §2
Assay [23] has the same target. Description: Antagonist activity at P2X7 in Sprague-Dawley rat synaptosome assessed as inhibition of BzATP-induced [3H]D-aspartate efflux preincubated at 10 uM for 8 mins by liquid scintillation counting in absence of extracellular Ca2+. Particulars: Brain. The method in brief:
as §2

As to `CCOc1ccc(Nc2ccc(/C(=C3C=C/C(=[N+](/CC)Cc4cccc(S(=O)(=O)[O-])c4)C=C/3C)c3ccc(N(CC)Cc4cccc(S(=O)(=O)[O-])c4)cc3C)cc2)cc1.[Na+]` [BRILLIANT BLUE G], the Activity with Rattus norvegicus [1] amounted to 38.7 g; in the assay with Rattus norvegicus [2], 2.63 mL; in the assay on Rattus norvegicus [3], 43.8 g; in the assay on Rattus norvegicus [4] it was 37.1 g; in the assay on Rattus norvegicus [5] it was 47.2 g; with Rattus norvegicus [6], 45.6 g. Further, the Activity was 40.2 g with Rattus norvegicus [7]; 46.3 g in the assay on Rattus norvegicus [8]; 36.2 g in the assay on Rattus norvegicus [10]; 2.21 mL in the assay with Rattus norvegicus [11]; 43.1 g in the assay on Rattus norvegicus [12]; 50.8 g with Rattus norvegicus [14]. Further, the Activity with Rattus norvegicus [16] was 2.17 mL; in the assay with Rattus norvegicus [17] it was 38.5 g; in the assay with Rattus norvegicus [19], 49.6 g. The inhibition entry (in the assay with Mus musculus [9]; in [13]; in assay [18]) was “Active” throughout. Further, in the assay listed under Rattus norvegicus [15], the inhibition result is “inactive”.

With `O=C(NC1(C(=O)NCCc2ccccc2)C2CC3CC(C2)CC1C3)c1ccccc1` (stereo unspecified), the inhibition result in the assay with Mus musculus [20] is “inactive”.

Take `C[C@@H](NC(=O)C1(NC(=O)c2ccccc2)C2CC3CC(C2)CC1C3)C(=O)O` (stereo partly specified): in the assay with Mus musculus [20], the inhibition entry is “inactive”.

For the compound `N[C@H](c1ccccc1)[C@H](NC(=O)C1(NC(=O)c2ccccc2)C2CC3CC(C2)CC1C3)c1ccccc1` (stereo partly specified), the inhibition result with Mus musculus [9] is “Active”.

On to `Nc1ncnc2c1ncn2[C@@H]1O[C@H](COP(=O)(O)OP(=O)(O)OP(=O)(O)O)[C@@H](OC(=O)c2ccc(C(=O)c3ccccc3)cc2)[C@H]1O`, for which the outcome in [21] was Active.

`O=C(NC1(C(=O)NCCc2c[nH]cn2)C2CC3CC(C2)CC1C3)c1ccccc1` (stereo unspecified): in the assay with Mus musculus [20], the inhibition result is “Active”.

Regarding `Clc1cccc(-c2nnnn2Cc2cccnc2)c1Cl`, the inhibition result in [22] and in assay [23] was “Active” in each case.
